Results reported in ChEMBL document CHEMBL4138095, “Thiosemicarbazones and 4-thiazolidinones indole-based derivatives: Synthesis, evaluation of antiproliferative activity, cell death mechanisms and topoisomerase inhibition assay” (Eur J Med Chem, 2017).
Active and inactive are the calls of the source. The rule behind the calls is not given here.

Columns and labels:
[1] = Binding affinity to DNA (unknown origin)
[2] = tested on: HT-29; assay: Cell cycle arrest in human HT-29 cells assessed as accumulation at S phase at 1.25 nM after 24 hrs by propidium iodide staining-based flow cytometric method (reference value: 17.2 +/- 1.2%)
[3] = tested on: HT-29; assay: Cell cycle arrest in human HT-29 cells assessed as accumulation at G1 phase at 1.25 nM after 24 hrs by propidium iodide staining-based flow cytometric method (reference value: 46.1 +/- 2.1%)
[4] = tested on: HT-29; assay: Cell cycle arrest in human HT-29 cells assessed as accumulation at G2/M phase at 1.25 nM after 24 hrs by propidium iodide staining-based flow cytometric method (reference value: 32.5 +/- 2.3%)
[5] = tested on: HT-29; assay: Cell cycle arrest in human HT-29 cells assessed as accumulation at sub-G1 phase at 1.25 nM after 24 hrs by propidium iodide staining-based flow cytometric method (reference value: 3.5 +/- 0.7%)
[6] = tested on: U-251; assay: Growth inhibition of human U251 cells after 48 hrs by sulforhodamine B dye-based spectrophotometric assay; type: functional; settings: U-251, 48 h
[7] = tested on: MCF7; assay: Growth inhibition of human MCF7 cells after 48 hrs by sulforhodamine B dye-based spectrophotometric assay; type: functional; settings: MCF7, 48 h
[8] = tested on: NCI/ADR-RES; assay: Growth inhibition of human NCI-ADR-RES cells after 48 hrs by sulforhodamine B dye-based spectrophotometric assay; type: functional
[9] = tested on: 786-0; assay: Growth inhibition of human 786-0 cells after 48 hrs by sulforhodamine B dye-based spectrophotometric assay; type: functional; settings: 786-0, 48 h
[10] = tested on: NCI-H460; assay: Growth inhibition of human NCI-H460 cells after 48 hrs by sulforhodamine B dye-based spectrophotometric assay; type: functional; settings: NCI-H460, 48 h
[11] = tested on: OVCAR-3; assay: Growth inhibition of human OVCAR3 cells after 48 hrs by sulforhodamine B dye-based spectrophotometric assay; type: functional; settings: OVCAR-3, 48 h
[12] = tested on: HT-29; assay: Growth inhibition of human HT-29 cells after 48 hrs by sulforhodamine B dye-based spectrophotometric assay; type: functional; settings: HT-29, 48 h
[13] = tested on: K562; assay: Growth inhibition of human K562 cells after 48 hrs by sulforhodamine B dye-based spectrophotometric assay; type: functional; settings: K562, 48 h
[14] = Growth inhibition of human HaCaT cells after 48 hrs by sulforhodamine B dye-based spectrophotometric assay; type: cell-based
[15] = biological target: DNA topoisomerase 2-alpha (Homo sapiens) (UniProt P11388); assay: Inhibition of recombinant human topoisomerase-2alpha assessed as reducton in relaxation of supercoiled pUC19 DNA at 50 to 100 uM after 30 mins by ethidium bromide staining-based gel electrophoresis assay
Chain of DNA topoisomerase 2-alpha (Homo sapiens) (P11388 whole entry): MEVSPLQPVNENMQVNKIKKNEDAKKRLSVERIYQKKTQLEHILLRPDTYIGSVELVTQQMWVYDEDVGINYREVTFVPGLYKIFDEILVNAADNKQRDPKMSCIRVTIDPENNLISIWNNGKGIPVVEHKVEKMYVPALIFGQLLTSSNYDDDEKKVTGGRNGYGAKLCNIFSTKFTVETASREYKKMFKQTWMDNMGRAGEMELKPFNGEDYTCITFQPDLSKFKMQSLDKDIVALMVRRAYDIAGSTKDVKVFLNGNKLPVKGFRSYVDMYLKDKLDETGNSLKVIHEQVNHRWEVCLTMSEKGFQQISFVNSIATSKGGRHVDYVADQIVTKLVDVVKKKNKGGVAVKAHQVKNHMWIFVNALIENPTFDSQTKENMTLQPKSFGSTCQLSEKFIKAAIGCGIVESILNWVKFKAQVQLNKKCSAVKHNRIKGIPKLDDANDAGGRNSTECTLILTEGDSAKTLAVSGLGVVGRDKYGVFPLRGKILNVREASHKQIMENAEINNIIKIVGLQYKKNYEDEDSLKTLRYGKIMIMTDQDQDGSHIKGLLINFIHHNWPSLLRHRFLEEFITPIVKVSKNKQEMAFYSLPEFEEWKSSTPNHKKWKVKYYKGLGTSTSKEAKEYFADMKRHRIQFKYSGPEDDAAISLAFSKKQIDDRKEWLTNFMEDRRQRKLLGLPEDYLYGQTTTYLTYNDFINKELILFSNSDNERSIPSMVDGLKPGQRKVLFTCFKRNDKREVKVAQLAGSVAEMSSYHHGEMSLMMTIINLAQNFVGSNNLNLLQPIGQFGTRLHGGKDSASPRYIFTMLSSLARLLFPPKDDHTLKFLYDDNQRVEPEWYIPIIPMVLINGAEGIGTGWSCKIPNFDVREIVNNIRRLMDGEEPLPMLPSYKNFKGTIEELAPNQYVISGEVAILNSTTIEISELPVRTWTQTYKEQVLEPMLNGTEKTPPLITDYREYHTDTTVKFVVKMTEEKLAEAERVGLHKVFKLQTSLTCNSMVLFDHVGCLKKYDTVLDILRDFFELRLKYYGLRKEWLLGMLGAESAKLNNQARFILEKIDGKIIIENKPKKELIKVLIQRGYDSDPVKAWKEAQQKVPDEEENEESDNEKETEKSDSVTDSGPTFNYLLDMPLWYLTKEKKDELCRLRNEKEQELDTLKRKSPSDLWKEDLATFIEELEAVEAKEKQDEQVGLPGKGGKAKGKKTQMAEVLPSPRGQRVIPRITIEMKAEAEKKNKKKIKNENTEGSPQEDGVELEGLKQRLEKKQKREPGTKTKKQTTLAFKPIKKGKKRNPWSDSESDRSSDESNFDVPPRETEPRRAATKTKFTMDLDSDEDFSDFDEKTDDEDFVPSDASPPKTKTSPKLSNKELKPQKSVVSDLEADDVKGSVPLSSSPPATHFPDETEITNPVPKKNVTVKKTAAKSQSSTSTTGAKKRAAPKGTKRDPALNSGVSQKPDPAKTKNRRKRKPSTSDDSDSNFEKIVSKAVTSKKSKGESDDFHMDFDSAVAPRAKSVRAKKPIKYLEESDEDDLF
Procedure, shortened: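 Supercoiled pUC19 (100 ng) with 4 units recombinant human topo IIα (p170) in relaxation buffer, ± compound at 50 or 100 µM or m-AMSA control, 30 min at 37 °C; stopped with 1% SDS, proteinase K digested; products resolved by agarose gel, ethidium bromide stained, imaged under UV.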

[16] = tested on: HT-29; assay: Induction of apoptosis in human HT-29 cells after 24 hrs by annexin-V-PE/7-AAD staining-based flow cytometry; type: functional, cell-based
Procedure, shortened: (§1)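 HT-29 seeded 2×10^5 cells/well, 24 h; treated 24 h at 5–50 μM (vehicle DMSO 0.1%); trypsinized, 1×10^5 cells in PBS plus binding buffer with annexin-V-PE and 7-AAD, 20 min dark, room temperature; 5000 events per experiment by flow cytometry; mean ± SE, two independent experiments in triplicate; ANOVA/Tukey.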

[17] = tested on: HT-29; assay: Induction of apoptosis in human HT-29 cells assessed as increase in cell subpopulation with phosphatidylserine externalization at 5 uM after 24 hrs by annexin-V-PE/7-AAD staining-based flow cytometry; type: functional; procedure, shortened: as §1
[18] = tested on: HT-29; assay: Cell cycle arrest in human HT-29 cells assessed as accumulation at sub-G1 phase at 5 uM after 24 hrs by propidium iodide staining-based flow cytometric method (reference value: 3.5 +/- 0.7%); type: functional
[19] = tested on: HT-29; assay: Cell cycle arrest in human HT-29 cells assessed as accumulation at sub-G1 phase at 10 uM after 24 hrs by propidium iodide staining-based flow cytometric method (reference value: 3.5 +/- 0.7%); type: functional
[20] = tested on: HT-29; assay: Cell cycle arrest in human HT-29 cells assessed as accumulation at sub-G1 phase at 30 uM after 24 hrs by propidium iodide staining-based flow cytometric method (reference value: 3.5 +/- 0.7%); type: functional
[21] = tested on: HT-29; assay: Cell cycle arrest in human HT-29 cells assessed as accumulation at G1 phase at 5 uM after 24 hrs by propidium iodide staining-based flow cytometric method (reference value: 46.1 +/- 2.1%); type: functional
[22] = tested on: HT-29; assay: Cell cycle arrest in human HT-29 cells assessed as accumulation at G1 phase at 10 uM after 24 hrs by propidium iodide staining-based flow cytometric method (reference value: 46.1 +/- 2.1%); type: functional
[23] = tested on: HT-29; assay: Cell cycle arrest in human HT-29 cells assessed as accumulation at G1 phase at 30 uM after 24 hrs by propidium iodide staining-based flow cytometric method (reference value: 46.1 +/- 2.1%); type: functional
[24] = tested on: HT-29; assay: Cell cycle arrest in human HT-29 cells assessed as accumulation at S phase at 5 uM after 24 hrs by propidium iodide staining-based flow cytometric method (reference value: 17.2 +/- 1.2%); type: functional
[25] = tested on: HT-29; assay: Cell cycle arrest in human HT-29 cells assessed as accumulation at S phase at 10 uM after 24 hrs by propidium iodide staining-based flow cytometric method (reference value: 17.2 +/- 1.2%); type: functional
[26] = tested on: HT-29; assay: Cell cycle arrest in human HT-29 cells assessed as accumulation at S phase at 30 uM after 24 hrs by propidium iodide staining-based flow cytometric method (reference value: 17.2 +/- 1.2%); type: functional
[27] = tested on: HT-29; assay: Cell cycle arrest in human HT-29 cells assessed as accumulation at G2/M phase at 5 uM after 24 hrs by propidium iodide staining-based flow cytometric method (reference value: 32.5 +/- 2.3%); type: functional
[28] = tested on: HT-29; assay: Cell cycle arrest in human HT-29 cells assessed as accumulation at G2/M phase at 10 uM after 24 hrs by propidium iodide staining-based flow cytometric method (reference value: 32.5 +/- 2.3%); type: functional
[29] = tested on: HT-29; assay: Cell cycle arrest in human HT-29 cells assessed as accumulation at G2/M phase at 30 uM after 24 hrs by propidium iodide staining-based flow cytometric method (reference value: 32.5 +/- 2.3%); type: functional
[30] = tested on: Calf thymus DNA; assay: Binding affinity to calf thymus DNA assessed as maximum absorption peak at 10 to 80 uM after 10 mins by UV-visible absorption assay (reference value: 334 nm); type: nucleic-acid assay; settings: Bos taurus
Procedure, shortened: (§2)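 ctDNA in Tris-HCl (0.01 M, pH 7.6), sonicated 5 min; concentration from ε260 6600 M⁻¹ cm⁻¹, as base-pair equivalents. Ligand from 1 mM DMSO stock diluted in buffer (10–80 μM), titrated with increasing ctDNA, stirred 10 min at room temperature, UV-vis read in 1 cm quartz cuvette; hyperchromicity with 100 µM ctDNA versus free ligand; Kb by curve fitting.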

[31] = tested on: Calf thymus DNA; assay: Binding affinity to calf thymus DNA assessed as hyperchromicity at 100 uM after 10 mins by UV-visible absorption assay relative to control; type: nucleic-acid assay; settings: Bos taurus; procedure, shortened: as §2
[32] = tested on: Calf thymus DNA; assay: Binding affinity to calf thymus DNA assessed as hyperchromicity after 10 mins by UV-visible absorption assay; type: nucleic-acid assay; settings: Bos taurus; procedure, shortened: as §2
[33] = tested on: Calf thymus DNA; assay: Binding affinity to calf thymus DNA at 15 uM by fluorescence spectra analysis; type: nucleic-acid assay; settings: Bos taurus
Procedure, shortened: (§3)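 Fluorescence of 15 μM ligand in 0.01 M Tris, pH 7.6, 25 °C, 1 cm quartz cuvette; excitation 335 nm, emission 435 nm (spectra 370–700 nm); ctDNA (0–100 μM) added stepwise into the cell; quenching analysed by Stern-Volmer plot to give Ksv.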

[34] = tested on: Calf thymus DNA; assay: Binding affinity to calf thymus DNA by fluorescence spectra analysis; type: nucleic-acid assay; settings: Bos taurus; procedure, shortened: as §3

| SMILES | GI50 [6] [µM] | GI50 [7] [µM] | GI50 [8] [µM] | GI50 [9] [µM] | GI50 [10] [µM] | GI50 [11] [µM] | GI50 [12] [µM] | GI50 [13] [µM] | GI50 at 48 h [14] [µM] | other results |
| --- | --- | --- | --- | --- | --- | --- | --- | --- | --- | --- |
| S=C(N/N=C/c1c2ccccc2nc2ccccc12)Nc1cccc2ccccc12 |  |  |  |  |  |  |  |  |  | Kb [1]: 8.47 ×10⁵ /M |
| COc1cc2c(c(OC)c1OC)-c1ccc(OC)c(=O)cc1[C@@H](NC(C)=O)CC2 [COLCHICINE] |  |  |  |  |  |  |  |  |  | Activity [2]: 5.9%; Activity [3]: 14.6%; Activity [4]: 76%; Activity [5]: 3.5% |
| S=C(NCCc1ccccc1)N/N=C/c1c[nH]c2ccc(Br)cc12 | 7.49 | 6.81 | 7.14 | 7.58 | 8.48 | 8.22 | 7.87 | 2.12 | 7.85 |  |
| COc1cc(NS(C)(=O)=O)ccc1Nc1c2ccccc2nc2ccccc12 |  |  |  |  |  |  |  |  |  | inhibition [15]: Active |
| Cc1ccc(NC(=S)N/N=C/c2c[nH]c3ccccc23)cc1 | 8.11 | 2.52 | 1.46 | 3.99 | 11.7 | 3.88 | 1.45 | 0.16 | 0.99 |  |
| S=C(N/N=C/c1c[nH]c2ccccc12)Nc1cccc2ccccc12 | 0.92 | 0.25 | 6.48 | 0.25 | 0.38 | 0.21 | 0.01 | 0.01 | 0.59 | Activity [16]: Dose-dependent effect; Activity [17]: 12.6%; Activity [18]: 2%; Activity [19]: 1.6%; Activity [20]: 4.8%; Activity [21]: 10.7%; Activity [22]: 26.7%; Activity [23]: 34.9%; Activity [24]: 6.8%; Activity [25]: 5.5%; Activity [26]: 7.3%; Activity [27]: 80.5%; Activity [28]: 66.2%; Activity [29]: 53.1%; Activity [30]: 334 nm; Activity [31]: 13%; Kb [32]: 4.3 ×10⁴ /M; Activity [33]: Active; KSV [34]: 1.19 ×10³ /M; inhibition [15]: Active |
| COc1cccc2c1C(=O)c1c(O)c3c(c(O)c1C2=O)C[C@@](O)(C(=O)CO)C[C@@H]3O[C@H]1C[C@H](N)[C@H](O)[C@H](C)O1 [DOXORUBICIN] | 0.14 | 0.07 | 0.77 | 0.11 | 0.09 | 0.22 | 0.23 | 0.93 | 0.2 |  |
| S=C(NCCc1ccccc1)N/N=C/c1c[nH]c2ccccc12 | 77.9 | 15.5 | 38.7 | 76.3 | > 100 | > 100 | > 100 | 0.17 | > 100 |  |
| S=C(N/N=C/c1c[nH]c2ccc(Br)cc12)Nc1cccc2ccccc12 | 7.32 | 0.95 | 6.18 | 6.56 | 6.99 | 1.6 | 6.56 | 5.29 | 6.15 |  |
| Cc1ccc(N2C(=O)CS/C2=N/N=C/c2c[nH]c3ccccc23)cc1 | 90.2 | > 100 | > 100 | 79.1 | > 100 | > 100 | > 100 | > 100 | > 100 |  |
| O=C1CS/C(=N/N=C/c2c[nH]c3ccc(Br)cc23)N1c1cccc2ccccc12 | 48.8 | 6.06 | 12.4 | 29.1 | > 100 | 5.12 | 27.3 | > 100 | 6.23 |  |
| Cc1ccc(N2C(=O)CS/C2=N/N=C/c2c[nH]c3ccc(Br)cc23)cc1 | 54.7 | 59.5 | 64.6 | 39.9 | 96.6 | 98.5 | > 100 | 0.01 | 54 |  |
| O=C1CS/C(=N/N=C/c2c[nH]c3ccccc23)N1c1cccc2ccccc12 | 72.5 | 34.9 | 38.6 | 62.1 | > 100 | 25.7 | 96.9 | > 100 | 63 |  |
